Published values pooled from the literature.

CCCn1nc(C(=O)N2CCCCC2)c2c1CCC(NCc1ccc(N3CCCCC3)cc1)C2 (stereo not shown)
solubility (PBS; 16 h; pH 7.4): 463 µM

Cc1cc(Nc2ccc(C(F)(F)F)cc2)n2nc(C(C)(F)F)nc2n1
solubility (nephelometry; aqueous buffer; pH 6.5): 70 to 140 µM

CN1CCN(C(=O)C2CCN(c3nccc4[nH]c(-c5ccc(F)c(F)c5)nc34)CC2)CC1
solubility (shake flask; aqueous buffer; pH 6.5): > 200 µM

Cc1cccc(C(=O)Nc2cccc(NC(=O)c3ccccc3)c2)c1
solubility (PBS; pH 7.4): 0.82 µM

COc1cccc(OC)c1-c1cc(C(=O)N[C@@H](CC(C)C)C(=O)O)nn1-c1ccnc2cc(Cl)ccc12
solubility (aqueous buffer; pH 5): 52.9 µg/mL

CC(=O)Oc1ccccc1C(=O)O
solubility (PBS; pH 7.4): 12600 µg/mL

O=C(CCCCCCC(=O)Nc1ccccc1)NO
solubility (HPLC; water; 48 h; pH 6; 25 °C): 160 µg/mL

CCOc1ccc2cc(-c3nn(C4CCCCCC4)c(N)c3C(N)=O)ccc2n1
solubility (PBS; pH 6.5; 25 °C): 46.5 µM

COc1cc(Cl)c(C(=O)N[C@@H](CN[C@H]2CC[C@@H](N)CC2)Cc2ccc(C#N)cc2)cc1-c1ccc(CN[C@H](C)c2ccc(C)cc2)o1
solubility (aqueous buffer; pH 6.5): > 3070 µg/mL

CCOc1nc2nc(C)cc(Nc3ccc(S(F)(F)(F)(F)F)cc3)n2n1
solubility (nephelometry; aqueous buffer; pH 6.5): 4 to 8 µM

COc1cc2ncnc3c2cc1OCCOCCOc1cc(F)c(Cl)cc1N3
solubility (HPLC; aqueous buffer; 24 h): 0.131 to 0.174 µg/mL

COc1c(Cl)cccc1Nc1nc(NCc2ccccc2)c2ccccc2n1
solubility (aqueous buffer; pH 6.2): 0.23 µg/mL

COc1cccc(OC)c1-c1nc(C(=O)N[C@@H](CC(C)C)C(=O)O)cn1-c1ccnc2cc(Cl)ccc12
solubility (aqueous buffer; pH 5): > 52 µg/mL

NCCNc1nc2cc(Cl)ccc2n1Cc1ccccc1
solubility (shake flask; aqueous buffer; 20 h; pH 6.5; 25 °C): ≥ 200 µM

Brc1ccccc1CNc1nc(NCc2ccccc2)c2ccccc2n1
solubility (aqueous buffer; pH 5): 0.21 µg/mL

COc1cc(OC)cc(N(CCNC(C)C)c2ccc3ncc(-c4cnn(C)c4)nc3c2)c1
solubility (aqueous buffer; pH 6.79): 6820 µg/mL

Cl.c1ccc(Cn2c(N3CCNCC3)nc3cc(-c4cc[nH]n4)ccc32)cc1
solubility (shake flask; aqueous buffer; 20 h; pH 6.5; 25 °C): 195 µM

Cc1c(F)cccc1NC(=O)Nc1ccc(Cl)c(S(=O)(=O)[C@H]2CCCNC2)c1O
solubility (aqueous buffer; 4 h; pH 3): 161 µg/mL

CCOC(=O)c1ccc(N)cc1
solubility (PBS; pH 7.4): 890 µg/mL

CN1CCN([C@H]2CC[C@@H](Nc3nccc4[nH]c(-c5cc(F)cc(F)c5)nc34)CC2)CC1
solubility (shake flask; aqueous buffer; pH 6.5): > 200 µM

O=C(O)c1ccc(-c2ccc(-c3cc4ccc(O)cc4oc3=O)cc2)cc1
solubility (shake flask; PBS; 36 h; pH 7.4): 52.5 µM

Cc1ccc(S(=O)(=O)NCc2ccc(C(=O)NCCN(Cc3ccccc3)C(C)C)cc2)cc1
solubility (aqueous buffer; pH 5): 0.47 µg/mL

Cn1c(-c2nc3cc(C(=O)N4CCCC(N)C4)ccc3n2C)cc2ccccc21 (stereo not shown)
solubility (aqueous buffer): > 350 µM

Cc1cc(Nc2ccc(S(F)(F)(F)(F)F)cc2)n2nc(C3CC3)nc2n1
solubility (nephelometry; aqueous buffer; pH 6.5): 16 to 32 µM

CC(C)(C)n1nc(-c2ccc3nc(OC4CC4)ccc3c2)c(C(N)=O)c1N
solubility (PBS; pH 6.5; 25 °C): 96.3 µM

C[C@@H]1CN(c2nc3cc(Cl)ccc3n2Cc2ccccc2)C[C@H](C)N1
solubility (shake flask; aqueous buffer; 20 h; pH 6.5; 25 °C): 140 µM

OCCOc1ccccc1
solubility (PBS; 48 h; pH 7.4; 25 °C): 180000 µM

O=C(Nc1ccc(F)cc1C(=O)O)c1ccc(-c2ccccc2)cc1
solubility (shake flask; aqueous buffer; 24 h; pH 6.5; 25 °C): 10 µM

CC[C@H](C)[C@H](NC(=O)[C@H](Cc1ccccc1)NC(=O)[C@H](Cc1ccc(O)cc1)NC(=O)[C@@H]1CCCN1C(=O)[C@@H](N)Cc1ccc(O)cc1)C(=O)N1CCC[C@H]1C(=O)N[C@@H](CC(C)C)C(=O)NCC(=O)NCC(=O)NCC(=O)N[C@@H](CCC(=O)O)C(=O)N[C@H](C(=O)N[C@@H](CC(N)=O)C(=O)N[C@@H](CC(C)C)[C@@H](O)CC(=O)N[C@H](C(=O)N[C@@H](C)C(=O)N[C@@H](CCC(=O)O)C(=O)N1CCC[C@@H]1C(=O)N[C@@H](CCCCNC(=O)CCC(=O)O[C@H]1CC[C@@]2(C)C(=CC[C@H]3[C@@H]4CC[C@H]([C@H](C)CCCC(C)C)[C@@]4(C)CC[C@@H]32)C1)C(N)=O)C(C)C)C(C)C
solubility (aqueous buffer; pH 6.5): < 1 µg/mL

CCOC(=O)C1=C(C)NC(C)=C(C(=O)OC)C1c1cccc([N+](=O)[O-])c1 (stereo not shown)
solubility (FaSSIF; 24 h; pH 7.4; 37 °C): 8 µg/mL

Cc1cc(Nc2ccc(C(F)(F)F)cc2)n2nc(C3CC3)nc2n1
solubility (nephelometry; aqueous buffer; pH 6.5): 38 to 75 µM

CS(=O)(=O)c1ncn2c(NCc3c(F)ccc4c3CCO4)ncc(-c3ccc(C4CC4)nc3)c12
solubility (FaSSIF): 26.5 µg/mL

CCOc1ccc2cc(-c3nn(C(C)(C)C)c(N)c3C(N)=O)cnc2c1
solubility (PBS; pH 6.5; 25 °C): 26 µM

Cc1cc(Nc2ccc(C(F)(F)F)cc2)n2nc(CCO)nc2n1
solubility (nephelometry; aqueous buffer; pH 6.5): 19 to 37 µM

COCc1nn(Cc2ccc(Cn3ccccc3=O)cc2)cc1C(=O)NCc1c(F)ccc(OC)c1F
solubility (FaSSIF; 4 h; pH 6.5): 9 µg/mL

Cc1c(F)cccc1Nc1nc(NCc2ccccc2)c2ccccc2n1
solubility (aqueous buffer; pH 6.2): 0.05 µg/mL

CC[C@H](C)[C@H](NC(=O)[C@H](CO)NC(=O)[C@H](CCCNC(=N)N)NC(C)=O)C(=O)N[C@H]1CSSC[C@@H](C(=O)N[C@H](C(N)=O)[C@@H](C)O)NC(=O)[C@H](CCCNC(=N)N)NC(=O)[C@H](Cc2c[nH]cn2)NC(=O)[C@H](C)NC(=O)CNC(=O)[C@H](Cc2c[nH]c3ccccc23)NC(=O)[C@H](CC(=O)O)NC(=O)[C@H](CCC(N)=O)NC(=O)[C@H](Cc2c[nH]c3ccccc23)NC(=O)[C@H](C(C)C)NC1=O
solubility (PBS; pH 7.4): 3690 µg/mL

Cc1cc(F)cc(Nc2nc(NCc3ccccc3)c3ccccc3n2)c1
solubility (aqueous buffer; pH 7.4): < 0.01 µg/mL

CN1CCN(C2CCN(c3nccc4[nH]c(-c5cc(F)cc(F)c5)nc34)CC2)CC1
solubility (shake flask; aqueous buffer; pH 6.5): > 200 µM

CC(C)N1CCN(Cc2cnc(-c3cc(-c4cccc5[nH]ccc45)cc4[nH]ncc34)o2)CC1
solubility (aqueous buffer; pH 10): 1 µg/mL

COc1cccc2c(NCc3ccccc3)nc(NCc3ccccc3)nc12
solubility (aqueous buffer; pH 6.2): 1 µg/mL

O=C(Nc1cc(F)c(F)c(F)c1)c1ccc(F)c(S(=O)(=O)NCc2cccc(B(O)O)c2)c1
solubility (aqueous buffer; pH 7.4): 427 µg/mL

Fc1ccc(-c2nc3c(N4CCCN(CC5CC5)CC4)nccc3[nH]2)cc1F
solubility (shake flask; aqueous buffer; pH 6.5): > 200 µM

CCCCCCCCCCCCCC(=O)Nc1ccc(CP(=O)(O)O)cc1
solubility (water): 1000 µg/mL

Clc1ccc2c(c1)nc(C1CCNCC1)n2Cc1ccccc1
solubility (shake flask; aqueous buffer; 20 h; pH 6.5; 25 °C): 125 µM

Cc1ccc(-n2sc(=O)n(Cc3ccc(F)cc3)c2=O)cc1
solubility (aqueous buffer): ~200 µM

CS(=O)(=O)N1CCN(Cc2cc3nc(-c4cccc5[nH]ncc45)nc(N4CCOCC4)c3s2)CC1
solubility (FaSSIF): 1 µg/mL

Brc1cccc(Nc2nc(NCc3ccccc3)c3ccccc3n2)c1
solubility (aqueous buffer; pH 6.2): 0.01 µg/mL

CSC[C@H]1O[C@@H](n2cnc3c(N)ncnc32)[C@H](O)[C@@H]1O
solubility (PBS): 110 µM

Clc1cccc(Nc2nc(NCc3cccc(Br)c3)c3ccccc3n2)c1
solubility (aqueous buffer; pH 6.2): 0.02 µg/mL

[Br-].c1ccc(-c2n(Cc3ccc4ccccc4c3)cc[n+]2Cc2ccc3ccccc3c2)cc1
solubility (water): < 500 µg/mL

COc1ccc2cc(-c3nn(C(C)(C)C)c(N)c3C(N)=O)cnc2c1
solubility (PBS; pH 6.5; 25 °C): > 100 µM

N=C(N)NCc1ccc(NC(=O)C23CC(C(=O)Nc4ccc(C5=CCN(C(=N)N)CC5)cc4)(C2)C3)cc1
solubility (shake flask; aqueous buffer; pH 7.4): 770 µg/mL

O=C(Nc1ccc(S(=O)(=O)N2CCC(Cl)CC2)cc1)c1ccc([N+](=O)[O-])o1
solubility (aqueous buffer; pH 7.4): 9.7 µM

COc1ccc(Nc2nc(NCc3ccccc3)c3ccccc3n2)cc1F
solubility (aqueous buffer; pH 5): 3.4 µg/mL
